Measured values: ChEMBL document CHEMBL5634200, “Discovery of the First Potent DYRK2 Proteolysis Targeting Chimera Degraders” (ACS Med Chem Lett, 2024)
Blank lines part the entries; values can stand above or below the compound they belong to. Activity calls are given as the source filed them. The calls are words filed in the database; no cut-off is given here.

Experiments:
[1] = target: T1, Protein cereblon/Dual specificity tyrosine-phosphorylation-regulated kinase 2 (Homo sapiens, UniProt Q92630+Q96SW2); assay: PROTAC activity at CRBN/DYRK2 in human HeLa cells assessed as reduction in DYRK2 protein level at 5 to 10 uM incubated for 12 hrs by Western blot analysis; type: cell-based; details: dose 5-10 µM
[2] = target: T1, Protein cereblon/Dual specificity tyrosine-phosphorylation-regulated kinase 2; assay: PROTAC activity at CRBN/DYRK2 in human HeLa cells assessed as induction of DYRK2 degradation at 10 to 20 uM incubated for 24 hrs by Western blot analysis; type: cell-based; details: dose 10-20 µM
Outline: (§1)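 HeLa cells treated 24 h (one series at 10 and 20 μM, another at 5 and 10 μM); DYRK2 immunoblotted with GAPDH loading reference; band quantitation as mean ± SEM of three independent replicates, one-way ANOVA.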

[3] = target: T1, Protein cereblon/Dual specificity tyrosine-phosphorylation-regulated kinase 2; assay: PROTAC activity at CRBN/DYRK2 in human HeLa cells assessed as induction of DYRK2 degradation at 5 to 10 uM incubated for 24 hrs by Western blot analysis; type: cell-based; details: dose 5-10 µM; outline: as §1
[4] = system: MDA-MB-231; assay: Antiproliferative activity against human MDA-MB-231 cells assessed as inhibition of cell proliferation by CCK-8 assay; type: functional, cell-based
[5] = target: T2, Dual specificity tyrosine-phosphorylation-regulated kinase 2 (Homo sapiens, UniProt Q92630); assay: Binding affinity to DYRK2 (unknown origin) assessed as dissociation constant by SPR analysis
T2 sequence (Q92630 whole entry): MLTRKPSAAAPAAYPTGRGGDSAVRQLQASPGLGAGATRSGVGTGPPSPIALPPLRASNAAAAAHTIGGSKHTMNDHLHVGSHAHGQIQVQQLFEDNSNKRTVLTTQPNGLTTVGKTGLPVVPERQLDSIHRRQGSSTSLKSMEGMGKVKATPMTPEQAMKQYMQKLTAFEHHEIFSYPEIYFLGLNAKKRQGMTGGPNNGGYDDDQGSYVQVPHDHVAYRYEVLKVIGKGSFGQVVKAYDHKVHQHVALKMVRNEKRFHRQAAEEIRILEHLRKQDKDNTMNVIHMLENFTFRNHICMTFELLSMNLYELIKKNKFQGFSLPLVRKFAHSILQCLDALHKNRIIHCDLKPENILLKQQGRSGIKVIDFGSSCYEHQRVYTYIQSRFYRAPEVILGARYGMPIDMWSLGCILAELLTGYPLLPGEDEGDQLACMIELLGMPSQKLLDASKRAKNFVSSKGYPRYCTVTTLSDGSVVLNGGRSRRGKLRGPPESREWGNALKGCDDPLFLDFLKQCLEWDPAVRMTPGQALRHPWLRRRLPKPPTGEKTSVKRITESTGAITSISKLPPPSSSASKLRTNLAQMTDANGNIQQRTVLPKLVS

[6] = target: T2, Dual specificity tyrosine-phosphorylation-regulated kinase 2; assay: Inhibition of human recombinant DYRK2 using KKISGRLSPIMTEQ as substrate incubated for 60 mins in the presence of ATP by ADP-Glo kinase assay
[7] = target: T1, Protein cereblon/Dual specificity tyrosine-phosphorylation-regulated kinase 2; assay: PROTAC activity at CRBN/DYRK2 in human MDA-MB-231 cells assessed as decrease in c-Myc phosphorylation at Ser62 residue at 5 to 20 uM incubated for 12 hrs by Western blot analysis; type: cell-based; details: dose 5-20 µM
Outline: (§2)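 MM231 cells exposed 12 h across 1.25 to 20 μM; phospho-p53 (Ser46) and phospho-c-Myc (Ser62) immunoblotted, GAPDH loading reference; mean ± SEM of three independent replicates, one-way ANOVA.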

[8] = target: T1, Protein cereblon/Dual specificity tyrosine-phosphorylation-regulated kinase 2; assay: PROTAC activity at CRBN/DYRK2 in human MDA-MB-231 cells assessed as increase in ubiquitination of DYRK2 at 10 uM incubated for 12 hrs by coimmunoprecipitation analysis; type: cell-based
Outline: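 MM231 cells pretreated with 10 μM MG132 for 2 h, then compound for 12 h; DYRK2 and ubiquitin examined by co-immunoprecipitation.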

[9] = target: T1, Protein cereblon/Dual specificity tyrosine-phosphorylation-regulated kinase 2; assay: PROTAC activity at CRBN/DYRK2 in human MDA-MB-231 cells assessed as decrease in p53 phosphorylation at Ser46 residue at 5 to 20 uM incubated for 12 hrs by Western blot analysis; type: cell-based; details: dose 5-20 µM; outline: as §2
[10] = target: T1, Protein cereblon/Dual specificity tyrosine-phosphorylation-regulated kinase 2; assay: PROTAC activity at CRBN/DYRK2 in human HeLa cells assessed as decrease in DYRK2 level at 5 uM by Western blot analysis; type: cell-based; details: time 3-24 hrs, TDE = time-dependent effect
Outline: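 HeLa cells held at 5 μM over a time course (3 to 24 h); DYRK2 immunoblot normalised to GAPDH, quantified from three independent replicates, one-way ANOVA.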

[11] = target: T1, Protein cereblon/Dual specificity tyrosine-phosphorylation-regulated kinase 2; assay: PROTAC activity at CRBN/DYRK2 in human HeLa cells assessed as decrease in DYRK2 level by measuring reduction in fluorescence intensity at 5 to 10 uM incubated for 12 hrs by immunofluorescence based confocal laser scanning microscopy; type: cell-based; details: dose 5-10 µM
Outline: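 HeLa cells treated 5 and 10 μM for 12 h; DYRK2 immunostained, Cy3 fluorescence intensity read by confocal laser scanning microscopy and quantified.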

[12] = target: T1, Protein cereblon/Dual specificity tyrosine-phosphorylation-regulated kinase 2; assay: PROTAC activity at CRBN/DYRK2 in human HeLa cells assessed as induction of DYRK2 degradation at 2.5 to 40 uM incubated for 24 hrs by Western blot analysis; type: cell-based; details: dose 2.5-40 µM
Outline: (§3)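 HeLa cells exposed to graded concentrations for 24 h; DYRK2 Western blot normalised to GAPDH, three independent replicates (mean ± SEM); DC50 derived from concentration series.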

[13] = target: T1, Protein cereblon/Dual specificity tyrosine-phosphorylation-regulated kinase 2; assay: PROTAC activity at CRBN/DYRK2 in human MDA-MB-231 cells assessed as reduction of DYRK2 protein level at 5 uM incubated for 12 hrs in presence of 3,5-bis(2-bromobenzylidene)piperidin-4-one by Western blot analysis; type: cell-based
[14] = target: T1, Protein cereblon/Dual specificity tyrosine-phosphorylation-regulated kinase 2; assay: PROTAC activity at CRBN/DYRK2 in human MDA-MB-231 cells assessed as reduction in DYRK2 degradation level at 10 uM preincubated with MG132 for 2 hrs followed by compound addition and further incubated for 12 hrs by Western blot analysis; type: cell-based
Outline: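 MM231 cells pretreated 2 h with 10 μM MG132 (UPS inhibitor) before compound for 12 h; DYRK2 Western blot with GAPDH reference, three independent replicates, one-way ANOVA.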

[15] = target: T1, Protein cereblon/Dual specificity tyrosine-phosphorylation-regulated kinase 2; assay: PROTAC activity at CRBN/DYRK2 in human HeLa cells assessed as induction of DYRK2 degradation incubated for 24 hrs by Western blot analysis; type: cell-based; outline: as §3
[16] = target: T1, Protein cereblon/Dual specificity tyrosine-phosphorylation-regulated kinase 2; assay: PROTAC activity at CRBN/DYRK2 in human MDA-MB-231 cells assessed as decrease in DYRK2 level at 2.5 to 10 uM incubated for 12 hrs by flow cytometry analysis; type: cell-based; details: dose 5-10 µM, in the assay text read “5 to 10 uM” for “2.5 to 10 uM”
Outline: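 MM231 cells treated 12 h; DYRK2 immunostaining quantified by flow cytometry as FITC-A channel fluorescence intensity.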

[17] = target: T1, Protein cereblon/Dual specificity tyrosine-phosphorylation-regulated kinase 2; assay: PROTAC activity at CRBN/DYRK2 in human MDA-MB-231 cells assessed as induction of DYRK2 degradation incubated for 24 hrs by Western blot analysis; type: cell-based
Outline: (§4)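 MM231 cells given graded concentrations for 24 h; DYRK2 Western blot with GAPDH loading reference, three independent replicates (mean ± SEM); DC50 taken from concentration–degradation data.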

[18] = target: T1, Protein cereblon/Dual specificity tyrosine-phosphorylation-regulated kinase 2; assay: PROTAC activity at CRBN/DYRK2 in human MDA-MB-231 cells assessed as induction of DYRK2 degradation at 2.5 to 40 uM incubated for 24 hrs by Western blot analysis; type: cell-based; details: dose 2.5-40 µM; outline: as §4

- Activity [1]: inactive
SMILES: CN1C(=O)CCC(N2C(=O)c3cccc(NCCOCCOCCOCCNC(=O)CN4C/C(=C\c5ccccc5Br)C(=O)/C(=C/c5ccccc5Br)C4)c3C2=O)C1=O (centres undefined)

- Activity [2]: Active
SMILES: COc1cc(/C=C/C(=O)CC(=O)/C=C/c2ccc(OC(=O)CCOCCOCCNC(=O)COc3cccc4c3C(=O)N(C3CCC(=O)NC3=O)C4=O)c(OC)c2)ccc1O (centres undefined)

- Activity [3]: Active
SMILES: O=C(CN1C/C(=C\c2ccccc2F)C(=O)/C(=C/c2ccccc2F)C1)NCCOCCOCCOCCNc1cccc2c1C(=O)N(C1CCC(=O)NC1=O)C2=O (centres undefined)

- IC50 [4]: > 20 µM
- Kd [5]: 14.5 µM
- IC50 [6]: 0.01 µM
SMILES: COc1cc(/C=C/C(=O)CC(=O)/C=C/c2ccc(O)c(OC)c2)ccc1O [CURCUMIN]

- Activity [3]: Active
SMILES: O=C(CN1C/C(=C\c2ccccc2Cl)C(=O)/C(=C/c2ccccc2Cl)C1)NCCOCCOCCOCCNc1cccc2c1C(=O)N(C1CCC(=O)NC1=O)C2=O (centres undefined)

- Activity [3]: Active
SMILES: O=C(CN1C/C(=C\c2ccccc2F)C(=O)/C(=C/c2ccccc2F)C1)NCCOCCOCCNc1cccc2c1C(=O)N(C1CCC(=O)NC1=O)C2=O (centres undefined)

- Activity [7]: Active
- Activity [8]: Active
- Activity [9]: Active
- Activity [10]: Tde
- Activity [11]: Active
- Activity [12]: Active
- IC50 [4]: 9.1 µM
- Activity [13]: inactive
- Activity [14]: inactive
- DC50 [15]: 3.26 µM
- Activity [16]: Active
- Kd [5]: 29.7 µM
- Activity [3]: Active
- DC50 [17]: 1.61 µM
- Activity [18]: Active
SMILES: O=C(CN1C/C(=C\c2ccccc2Br)C(=O)/C(=C/c2ccccc2Br)C1)NCCOCCOCCOCCNc1cccc2c1C(=O)N(C1CCC(=O)NC1=O)C2=O (centres undefined)

- Activity [3]: Active
SMILES: O=C(CN1C/C(=C\c2ccccc2Cl)C(=O)/C(=C/c2ccccc2Cl)C1)NCCOCCOCCNc1cccc2c1C(=O)N(C1CCC(=O)NC1=O)C2=O (centres undefined)

- IC50 [4]: 4.2 µM
- Kd [5]: 7.9 µM
- IC50 [6]: 0.024 µM
SMILES: O=C1/C(=C/c2ccccc2Br)CNC/C1=C\c1ccccc1Br

- Activity [2]: Active
SMILES: COc1cc(/C=C/C(=O)CC(=O)/C=C/c2ccc(OC(=O)CCOCCOCCOCCNC(=O)COc3cccc4c3C(=O)N(C3CCC(=O)NC3=O)C4=O)c(OC)c2)ccc1O (centres undefined)

- Activity [3]: Active
SMILES: O=C(CN1C/C(=C\c2ccccc2Br)C(=O)/C(=C/c2ccccc2Br)C1)NCCOCCOCCNc1cccc2c1C(=O)N(C1CCC(=O)NC1=O)C2=O (centres undefined)
